Measurements taken from ChEMBL document CHEMBL1144209, “CYP19 (aromatase): exploring the scaffold flexibility for novel selective inhibitors” (Bioorg Med Chem, 2008).
pIC50: −log10 of the molar value.

Assays:
Aromatase [1] = biological target: T1, Aromatase (Homo sapiens, UniProt P11511); experiment: Inhibition of human aromatase at 36 uM
T1 sequence (P11511 whole entry): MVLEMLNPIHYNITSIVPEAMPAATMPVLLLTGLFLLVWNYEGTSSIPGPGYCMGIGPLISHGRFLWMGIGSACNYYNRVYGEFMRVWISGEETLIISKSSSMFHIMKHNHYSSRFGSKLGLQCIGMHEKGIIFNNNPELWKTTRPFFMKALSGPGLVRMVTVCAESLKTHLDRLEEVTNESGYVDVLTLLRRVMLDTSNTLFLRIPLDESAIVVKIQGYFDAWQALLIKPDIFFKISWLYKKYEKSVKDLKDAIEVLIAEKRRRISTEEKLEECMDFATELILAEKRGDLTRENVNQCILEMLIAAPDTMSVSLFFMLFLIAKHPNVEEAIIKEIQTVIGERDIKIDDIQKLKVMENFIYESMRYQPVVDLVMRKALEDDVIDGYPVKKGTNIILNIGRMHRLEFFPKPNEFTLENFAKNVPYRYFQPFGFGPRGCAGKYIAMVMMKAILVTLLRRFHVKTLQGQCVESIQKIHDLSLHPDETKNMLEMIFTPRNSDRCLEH
Summary of the method: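 Aromatase source: microsomal fraction of fresh human term placenta. Substrate: [1β,2β-³H]testosterone, 500 nM. Read-out: tritiated water released on aromatization (³H₂O method). Values are means of at least three experiments, with deviations within 5%.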

[2] = biological target: T2, CYP17 (steroid 17-alpha-hydroxylase/17,20 lyase) (Homo sapiens, UniProt P05093); experiment: (§1) Inhibition of human CYP17 expressed in Escherichia coli coexpressing NADPH reductase at 2 uM
T2 sequence (P05093 whole entry): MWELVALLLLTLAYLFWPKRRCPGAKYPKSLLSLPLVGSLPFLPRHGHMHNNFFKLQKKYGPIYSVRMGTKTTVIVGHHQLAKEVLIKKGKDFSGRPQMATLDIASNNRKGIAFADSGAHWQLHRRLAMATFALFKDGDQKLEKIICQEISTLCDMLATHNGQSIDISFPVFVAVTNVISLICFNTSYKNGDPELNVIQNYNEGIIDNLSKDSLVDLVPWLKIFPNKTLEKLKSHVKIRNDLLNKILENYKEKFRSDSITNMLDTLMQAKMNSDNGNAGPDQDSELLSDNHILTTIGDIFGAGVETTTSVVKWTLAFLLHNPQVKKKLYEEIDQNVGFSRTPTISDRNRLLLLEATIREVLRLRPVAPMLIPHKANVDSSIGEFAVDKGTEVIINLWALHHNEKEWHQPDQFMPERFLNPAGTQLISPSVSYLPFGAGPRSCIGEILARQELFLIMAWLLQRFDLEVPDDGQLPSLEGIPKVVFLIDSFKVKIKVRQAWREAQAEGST
Summary of the method: (§2)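 Enzyme: 50,000g sediment from homogenized, fractionally centrifuged E. coli coexpressing human CYP17 and NADPH-P450 reductase. Substrate: progesterone, 25 µM. Values are means of at least three experiments, with deviations within 5%.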

[3] = biological target: T3, Steroid 17-alpha-hydroxylase/17,20 lyase (Homo sapiens, UniProt P05093); experiment: as §1; conditions: 2 µM; summary of the method: as §2
T3 sequence (P05093 whole entry): T2 sequence (P05093 whole entry)

Aromatase [4] = biological target: T1, Aromatase; experiment: Inhibition of human aromatase

Row | Compound | inhibition at 36 µM (Aromatase [1]) [%] | inhibition at 2 µM [2] [%] | Activity [3] | pIC50 (Aromatase [4])
1 | CC(C)(C)c1ccc(CN(CC/C=C/c2ccccc2)n2cnnc2)cc1 | 38.3 | 19.9 | – | –
2 | Clc1ccc(CN(CC/C=C/c2ccccc2)n2cnnc2)c(Cl)c1 | 10.6 | – | Not Active | –
3 | Fc1ccc(CC(Cc2ccc(-c3ccccc3)cc2)n2ccnc2)cc1 (stereo unspecified) | – | 15.8 | – | 6.96
4 | Clc1ccc(CN(Cc2cccc3ccsc23)n2ccnc2)c(Cl)c1 | – | 4.07 | – | 5.60
5 | Clc1ccc(CN(Cc2ccccc2)n2ccnc2)s1 | – | 7.3 | – | 5.97
6 | Fc1ccc(CN(Cc2ccc(-c3ccccc3)cc2)n2ccnc2)cc1 | – | 13.9 | – | 6.72
7 | COc1ccc(CC(Cc2ccc(-c3ccccc3)cc2)n2ccnc2)cc1 (stereo unspecified) | – | 38.8 | – | 5.77
8 | c1ccc(CC(Cc2ccc(-c3ccccc3)cc2)n2ccnc2)cc1 (stereo unspecified) | – | 17.1 | – | 6.02
9 | Clc1ccccc1CC(Cc1ccc(-c2ccccc2)cc1)n1ccnc1 (stereo unspecified) | – | 22.6 | – | 5.96
10 | CC(C)(C)c1ccc(CC(Cc2ccc(-c3ccccc3)cc2)n2ccnc2)cc1 (stereo unspecified) | – | – | Not Active | 6.00
11 | Clc1ccc(CN(Cc2ccc(Cl)s2)n2ccnc2)c(Cl)c1 | – | 56.2 | – | 6.49
12 | CC(C)(C)c1ccc(CN(Cc2cccs2)n2cncn2)cc1 | – | – | Not Active | 5.03
13 | CC(C)(C)c1ccc(CN(Cc2ccc(Cl)cc2Cl)n2ccnc2)cc1 | – | 43.3 | – | 5.82
14 | Clc1ccc(CC(Cc2ccc(-c3ccccc3)cc2)n2ccnc2)s1 (stereo unspecified) | – | 25.7 | – | 5.97
15 | Clc1ccc(CN(Cc2ccc(-c3ccccc3)cc2)n2cnnc2)c(Cl)c1 | – | 13.1 | – | –
16 | CC(C)(C)c1ccc(CN(Cc2cccs2)n2ccnc2)cc1 | – | 10.7 | – | 6.24
17 | Clc1ccc(CN(Cc2ccc(-c3ccccc3)cc2)n2cncn2)c(Cl)c1 | 27.6 | 9.2 | – | –
18 | COc1ccccc1CC(Cc1ccc(-c2ccccc2)cc1)n1ccnc1 (stereo unspecified) | – | 30.2 | – | 6.29
19 | c1ccc(CN(Cc2ccc(-c3ccccc3)cc2)n2ccnc2)cc1 | – | – | Not Active | 5.92
20 | Clc1ccc(CN(Cc2ccc(-c3ccccc3)cc2)n2ccnc2)s1 | – | 23.6 | – | 5.98
21 | Fc1ccc(CC(Cc2ccc(-c3ccccc3)cc2)n2ccnc2)c(F)c1 (stereo unspecified) | – | 17.7 | – | 6.59
22 | Clc1ccc(CN(Cc2ccc(-c3ccccc3)cc2)n2ccnc2)c(Cl)c1 | – | 25.8 | – | 5.44
23 | C(=C\c1ccccc1)/CCN(Cc1ccc(-c2ccccc2)cc1)n1cncn1 | 31.4 | 12.4 | – | –
24 | C(=C\c1ccccc1)/CCN(Cc1cccc2ccccc12)n1cnnc1 | 14.8 | 6.1 | – | –
25 | Clc1ccc(CC(Cc2ccccc2)n2ccnc2)s1 (stereo unspecified) | – | 7.97 | – | 6.06
26 | Clc1ccccc1CN(Cc1ccc(-c2ccccc2)cc1)n1ccnc1 | – | 29.4 | – | 6.52
27 | Clc1ccc(CN(Cc2cccc3ccccc23)n2cncn2)c(Cl)c1 | 24.9 | – | Not Active | –

Row | Compound | inhibition at 36 µM (Aromatase [1]) [%] | inhibition at 2 µM [2] [%] | Activity [3] | pIC50 (Aromatase [4])
28 | Fc1ccccc1CN(Cc1ccc(-c2ccccc2)cc1)n1ccnc1 | – | – | Not Active | 6.34
29 | Cc1ccccc1CC(Cc1ccc(-c2ccccc2)cc1)n1ccnc1 (stereo unspecified) | – | 25 | – | 5.98
30 | Cc1ccccc1CN(Cc1ccc(-c2ccccc2)cc1)n1ccnc1 | – | 20.6 | – | 5.53
31 | Cc1ccc(CC(Cc2ccc(-c3ccccc3)cc2)n2ccnc2)cc1 (stereo unspecified) | – | 32.8 | – | 5.88
32 | Clc1ccc(CN(Cc2cccc3ccccc23)n2cnnc2)c(Cl)c1 | 8.8 | 4.43 | – | –
33 | C(=C\c1ccccc1)/CCN(Cc1cccc2ccccc12)n1cncn1 | – | 15.5 | – | 4.88
34 | CC(C)(C)c1ccc(CN(Cc2ccc(-c3ccccc3)cc2)n2cnnc2)cc1 | 8.8 | 15.9 | – | –
35 | CC(C)(C)c1ccc(CN(Cc2ccc(-c3ccccc3)cc2)n2cncn2)cc1 | 19.8 | 6.03 | – | –
36 | CC(C)(C)c1ccc(CN(Cc2cccs2)n2cnnc2)cc1 | 30.7 | – | Not Active | –
37 | CC(C)(C)c1ccc(CN(Cc2ccc(Cl)cc2Cl)n2cnnc2)cc1 | 3.3 | 4 | – | –
38 | CC(C)(C)c1ccc(CN(Cc2cccc3ccccc23)n2ccnc2)cc1 | – | 13 | – | 5.34
39 | Clc1ccc(CN(Cc2cccc3ccccc23)n2ccnc2)c(Cl)c1 | – | 11.3 | – | 5.40
40 | c1ccc(CN(Cc2cccc3ccsc23)n2ccnc2)cc1 | – | 5.25 | – | 5.00
41 | COc1ccc(CN(Cc2ccc(-c3ccccc3)cc2)n2ccnc2)cc1 | – | 21.7 | – | 5.82
42 | Cc1ccc(CN(Cc2ccc(-c3ccccc3)cc2)n2ccnc2)cc1 | – | 29.1 | – | 5.66
43 | CC(C)(C)c1ccc(CN(Cc2cccc3ccccc23)n2cncn2)cc1 | 14.6 | 3.13 | – | –
44 | Clc1ccc(CC(Cc2ccc(-c3ccccc3)cc2)n2ccnc2)c(Cl)c1 (stereo unspecified) | – | 18.2 | – | 5.91
45 | Fc1ccccc1CC(Cc1ccc(-c2ccccc2)cc1)n1ccnc1 (stereo unspecified) | – | – | Not Active | 5.86
46 | CC(C)(C)c1ccc(CN(Cc2cccc3ccccc23)n2cnnc2)cc1 | – | 22.4 | – | –
47 | CC(C)(C)c1ccc(CN(Cc2ccc(-c3ccccc3)cc2)n2ccnc2)cc1 | – | – | Not Active | 5.67
48 | Clc1ccc(CN(Cc2ccc(-c3ccccc3)cc2)n2ccnc2)cc1 | – | 13.6 | – | 5.93
49 | Clc1ccc(CN(CC/C=C/c2ccccc2)n2cncn2)c(Cl)c1 | – | 21.1 | – | 4.77
50 | CC(C)(C)c1ccc(CN(Cc2ccc(Cl)cc2Cl)n2cncn2)cc1 | 36 | 3.33 | – | –
51 | COc1ccccc1CN(Cc1ccc(-c2ccccc2)cc1)n1ccnc1 | – | 42.9 | – | 5.82
52 | C(=C\c1ccccc1)/CCN(Cc1ccc(-c2ccccc2)cc1)n1cnnc1 | 5.9 | 16.1 | – | –
53 | CC(C)(C)c1ccc(CN(CC/C=C/c2ccccc2)n2cncn2)cc1 | – | 12.4 | – | 5.30
54 | Fc1ccc(CN(Cc2ccc(-c3ccccc3)cc2)n2ccnc2)c(F)c1 | – | – | Not Active | 6.46
